Assay results taken from ChEMBL document CHEMBL1142193, “Dual targeting of GyrB and ParE by a novel aminobenzimidazole class of antibacterial compounds” (2007).
In brackets after ≈: the same amount, converted by molar mass. Activity calls are given as the source filed them. The rule behind the calls is not given here.

Assays:
Haemophilus influenzae [1] = assay: Antibacterial activity against Haemophilus influenzae ATCC 51907 after 18 to 20 hrs; type: functional
Procedure, shortened: (§1)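 MICs followed CLSI guidelines. Strains were grown overnight at 35°C on solid medium. Inocula were prepared with a Prompt system. Compounds were serially diluted twofold in 100% DMSO at 200x and diluted 1:200 into medium, for a final 0.5% DMSO. Plates were incubated at 35°C for 18 to 20 h and read visually. A twofold MIC variation was taken as assay error.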

Streptococcus pneumoniae [2] = assay: Antibacterial activity against Streptococcus pneumoniae ATCC BAA-255 after 18 to 20 hrs; type: functional; procedure, shortened: as §1
Staphylococcus aureus [3] = assay: Antibacterial activity against Staphylococcus aureus ATCC 29213 carrying plasmid expressing GyrB R144I mutant; type: functional
Staphylococcus aureus [4] = assay: Antibacterial activity against Staphylococcus aureus ATCC 29213 carrying plasmid expressing GyrB T173I mutant; type: functional
Staphylococcus aureus [5] = assay: Antibacterial activity against Staphylococcus aureus ATCC 29213 carrying plasmid expressing GyrB T173N mutant; type: functional
Staphylococcus aureus [6] = assay: Antibacterial activity against Staphylococcus aureus ATCC 29213 with GyrB T173I and GrlB T166A mutation after 18 to 20 hrs; type: functional; procedure, shortened: as §1
Streptococcus pneumoniae [7] = assay: Antibacterial activity against Streptococcus pneumoniae ATCC BAA-255 with ParE T172A mutation after 18 to 20 hrs; type: functional; procedure, shortened: as §1
Staphylococcus aureus [8] = assay: Antibacterial activity against Staphylococcus aureus ATCC 29213 carrying plasmid expressing wild type GyrB; type: functional
Staphylococcus aureus [9] = assay: Antibacterial activity against Staphylococcus aureus ATCC 29213 with GyrB T173N and GrlB T166A mutation after 18 to 20 hrs; type: functional; procedure, shortened: as §1
Haemophilus influenzae [10] = assay: Antibacterial activity against novobiocin-resistant Haemophilus influenzae ATCC 51907 with GyrB R140L mutation after 18 to 20 hrs; type: functional; procedure, shortened: as §1
Streptococcus pneumoniae [11] = assay: Antibacterial activity against Streptococcus pneumoniae ATCC BAA-255 with GyrB T172A and ParE T172A mutation after 18 to 20 hrs; type: functional; procedure, shortened: as §1
Staphylococcus aureus [12] = assay: Antibacterial activity against Staphylococcus aureus ATCC 29213 with GyrB R144I mutation without plasmid; type: functional
Staphylococcus aureus [13] = assay: Antibacterial activity against Staphylococcus aureus ATCC 29213 with GyrB T173N mutation after 18 to 20 hrs; type: functional; procedure, shortened: as §1
Staphylococcus aureus [14] = assay: Antibacterial activity against Staphylococcus aureus ATCC 29213 with GyrB T173N mutation without plasmid; type: functional
Enterococcus faecalis [15] = assay: Antibacterial activity against Enterococcus faecalis ATCC 29212 with GyrB T167A and ParE T169A mutation after 18 to 20 hrs; type: functional; procedure, shortened: as §1
Streptococcus pneumoniae [16] = assay: Antibacterial activity against novobiocin-resistant Streptococcus pneumoniae ATCC BAA-255 with GyrB S127L mutation after 18 to 20 hrs; type: functional; procedure, shortened: as §1
Haemophilus influenzae [17] = assay: Antibacterial activity against novobiocin-resistant Haemophilus influenzae ATCC 51907 with GyrB R140C mutation after 18 to 20 hrs; type: functional; procedure, shortened: as §1
Staphylococcus aureus [18] = assay: Antibacterial activity against Staphylococcus aureus ATCC 29213 with GyrB T173I mutation without plasmid; type: functional
Enterococcus faecalis [19] = assay: Antibacterial activity against Enterococcus faecalis ATCC 29212 with ParE T169A mutation after 18 to 20 hrs; type: functional; procedure, shortened: as §1
Haemophilus influenzae [20] = assay: Antibacterial activity against Haemophilus influenzae ATCC 51907 with GyrB T169I mutation after 18 to 20 hrs; type: functional; procedure, shortened: as §1
Escherichia coli = assay: Reduction in steady-state levels of supercoiled pUC18 in Escherichia coli CAG12184 tolC mutant; type: functional, organism-based
Procedure, shortened: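 Cells carrying pUC18 grown at 37°C in caMHB with 100 µg/ml ampicillin to OD600 0.5, then exposed 1 h at 37°C with shaking to a twofold dilution series spanning the MIC. Plasmid isolated, concentrated, run on 1% TBE-agarose alongside supercoiled markers for 16 h, stained with ethidium bromide.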

Haemophilus influenzae [21] = assay: Antibacterial activity against novobiocin-resistant Haemophilus influenzae ATCC 51907 with GyrB R140H mutation after 18 to 20 hrs; type: functional; procedure, shortened: as §1
Staphylococcus aureus [22] = assay: Antibacterial activity against Staphylococcus aureus ATCC 29213 after 18 to 20 hrs; type: functional; procedure, shortened: as §1
Staphylococcus aureus [23] = assay: Antibacterial activity against Staphylococcus aureus ATCC 29213 with GyrB T173I mutation after 18 to 20 hrs; type: functional; procedure, shortened: as §1
Staphylococcus aureus [24] = assay: Antibacterial activity against novobiocin-resistant Staphylococcus aureus ATCC 29213 with GyrB R144I mutation after 18 to 20 hrs; type: functional; procedure, shortened: as §1
Enterococcus faecalis [25] = assay: Antibacterial activity against Enterococcus faecalis ATCC 29212 after 18 to 20 hrs; type: functional; procedure, shortened: as §1
Enterococcus faecalis [26] = assay: Antibacterial activity against Enterococcus faecalis ATCC 29212 with GyrB T167I mutation after 18 to 20 hrs; type: functional; procedure, shortened: as §1
Enterococcus faecalis [27] = assay: Antibacterial activity against Enterococcus faecalis ATCC 29212 with GyrB T167I and ParE T169A mutation after 18 to 20 hrs; type: functional; procedure, shortened: as §1
Enterococcus faecalis [28] = assay: Antibacterial activity against Enterococcus faecalis ATCC 29212 with GyrB T167A mutation after 18 to 20 hrs; type: functional; procedure, shortened: as §1
Staphylococcus aureus [29] = assay: Antibacterial activity against Staphylococcus aureus ATCC 29213 without plasmid; type: functional
Streptococcus pneumoniae [30] = assay: Antibacterial activity against Streptococcus pneumoniae ATCC BAA-255 with ParE T172I mutation after 18 to 20 hrs; type: functional; procedure, shortened: as §1
Staphylococcus aureus [31] = assay: Inhibition of RNA synthesis in Staphylococcus aureus ATCC 29213 assessed as [3H]uridine incorporation; type: functional
Procedure, shortened: (§2)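 Log-phase cells exposed in duplicate to compound at 5x MIC; labelled-precursor uptake measured over 15 min, stopped with 10% trichloroacetic acid. Incorporation expressed as percent of untreated control (taken as 100%).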

Staphylococcus aureus [32] = assay: Inhibition of protein synthesis in Staphylococcus aureus ATCC 29213 assessed as [3H]aminoacid incorporation; type: functional
Staphylococcus aureus [33] = assay: Inhibition of DNA synthesis in Staphylococcus aureus ATCC 29213 assessed as [3H]thymidine incorporation; type: functional; procedure, shortened: as §2

CCNC(=O)Nc1nc2cc(-c3cccnc3)cc(-c3ncccc3F)c2[nH]1
MIC (Haemophilus influenzae [1]): 1 µg/mL (≈ 2.66 µM)
MIC (Streptococcus pneumoniae [2]): 0.004 µg/mL (≈ 0.0106 µM)
MIC (Staphylococcus aureus [3]): 0.06 µg/mL (≈ 0.159 µM)
MIC (Staphylococcus aureus [4]): 0.13 µg/mL (≈ 0.345 µM)
MIC (Staphylococcus aureus [5]): 0.25 µg/mL (≈ 0.664 µM)
MIC (Staphylococcus aureus [6]): 4 µg/mL (≈ 10.6 µM)
MIC (Streptococcus pneumoniae [7]): 0.016 µg/mL (≈ 0.0425 µM)
MIC (Staphylococcus aureus [8]): 0.06 µg/mL (≈ 0.159 µM)
MIC (Staphylococcus aureus [9]): > 8 µg/mL
MIC (Haemophilus influenzae [10]): 1 µg/mL (≈ 2.66 µM)
MIC (Streptococcus pneumoniae [11]): 0.25 µg/mL (≈ 0.664 µM)
MIC (Staphylococcus aureus [12]): 0.06 µg/mL (≈ 0.159 µM)
MIC (Staphylococcus aureus [13]): 0.5 µg/mL (≈ 1.33 µM)
MIC (Staphylococcus aureus [14]): 0.25 µg/mL (≈ 0.664 µM)
MIC (Enterococcus faecalis [15]): 0.5 µg/mL (≈ 1.33 µM)
MIC (Streptococcus pneumoniae [16]): 0.002 µg/mL (≈ 0.00531 µM)
MIC (Haemophilus influenzae [17]): 1 µg/mL (≈ 2.66 µM)
MIC (Staphylococcus aureus [18]): 0.25 µg/mL (≈ 0.664 µM)
MIC (Enterococcus faecalis [19]): 0.064 µg/mL (≈ 0.17 µM)
MIC (Haemophilus influenzae [20]): > 64 µg/mL
Activity (Escherichia coli): Dose-dependent effect
MIC (Haemophilus influenzae [21]): 1 µg/mL (≈ 2.66 µM)
MIC (Staphylococcus aureus [22]): 0.03 µg/mL (≈ 0.0797 µM)
MIC (Staphylococcus aureus [23]): 0.5 µg/mL (≈ 1.33 µM)
MIC (Staphylococcus aureus [24]): 0.06 µg/mL (≈ 0.159 µM)
MIC (Enterococcus faecalis [25]): 0.032 µg/mL (≈ 0.085 µM)
MIC (Enterococcus faecalis [26]): 0.064 µg/mL (≈ 0.17 µM)
MIC (Enterococcus faecalis [27]): 1 µg/mL (≈ 2.66 µM)
MIC (Enterococcus faecalis [28]): 0.032 µg/mL (≈ 0.085 µM)
MIC (Staphylococcus aureus [29]): 0.06 µg/mL (≈ 0.159 µM)
MIC (Streptococcus pneumoniae [30]): 0.016 µg/mL (≈ 0.0425 µM)

CO[C@H]1/C=C/O[C@@]2(C)Oc3c(C)c(O)c4c(O)c(c(/C=N/N5CCN(C)CC5)c(O)c4c3C2=O)NC(=O)/C(C)=C\C=C\[C@H](C)[C@H](O)[C@@H](C)[C@@H](O)[C@@H](C)[C@H](OC(C)=O)[C@@H]1C
Activity (Staphylococcus aureus [31]): Active
Activity (Staphylococcus aureus [32]): Active

CCNC(=O)Nc1nc2cc(-c3cnc(OC)nc3)c(OC)cc2[nH]1
MIC (Haemophilus influenzae [1]): 4 µg/mL (≈ 11.7 µM)
MIC (Streptococcus pneumoniae [2]): 0.5 µg/mL (≈ 1.46 µM)
MIC (Staphylococcus aureus [3]): 2 µg/mL (≈ 5.84 µM)
MIC (Staphylococcus aureus [4]): 8 µg/mL (≈ 23.4 µM)
MIC (Staphylococcus aureus [5]): 8 µg/mL (≈ 23.4 µM)
MIC (Staphylococcus aureus [6]): > 64 µg/mL
MIC (Streptococcus pneumoniae [7]): 8 µg/mL (≈ 23.4 µM)
MIC (Staphylococcus aureus [8]): 2 µg/mL (≈ 5.84 µM)
MIC (Staphylococcus aureus [9]): > 64 µg/mL
MIC (Haemophilus influenzae [10]): 4 µg/mL (≈ 11.7 µM)
MIC (Streptococcus pneumoniae [11]): 64 µg/mL (≈ 187 µM)
MIC (Staphylococcus aureus [12]): 2 µg/mL (≈ 5.84 µM)
Inhibition (Staphylococcus aureus [31]): 20%
MIC (Staphylococcus aureus [13]): 16 µg/mL (≈ 46.7 µM)
MIC (Staphylococcus aureus [14]): 8 µg/mL (≈ 23.4 µM)
MIC (Enterococcus faecalis [15]): > 64 µg/mL
MIC (Streptococcus pneumoniae [16]): 0.5 µg/mL (≈ 1.46 µM)
MIC (Haemophilus influenzae [17]): 2 µg/mL (≈ 5.84 µM)
MIC (Staphylococcus aureus [18]): 8 µg/mL (≈ 23.4 µM)
Inhibition (Staphylococcus aureus [32]): 20%
MIC (Enterococcus faecalis [19]): 8 µg/mL (≈ 23.4 µM)
MIC (Haemophilus influenzae [20]): > 64 µg/mL
Activity (Escherichia coli): Dose-dependent effect
MIC (Haemophilus influenzae [21]): 2 µg/mL (≈ 5.84 µM)
MIC (Staphylococcus aureus [22]): 2 µg/mL (≈ 5.84 µM)
MIC (Staphylococcus aureus [23]): 16 µg/mL (≈ 46.7 µM)
MIC (Staphylococcus aureus [24]): 4 µg/mL (≈ 11.7 µM)
MIC (Enterococcus faecalis [25]): 1 µg/mL (≈ 2.92 µM)
MIC (Enterococcus faecalis [26]): 1 µg/mL (≈ 2.92 µM)
Inhibition (Staphylococcus aureus [33]): 80%
MIC (Enterococcus faecalis [27]): > 64 µg/mL
MIC (Enterococcus faecalis [28]): 0.5 µg/mL (≈ 1.46 µM)
MIC (Staphylococcus aureus [29]): 2 µg/mL (≈ 5.84 µM)
MIC (Streptococcus pneumoniae [30]): 4 µg/mL (≈ 11.7 µM)
